Here are results for 17 molecules from ChEMBL document CHEMBL3351261, “Induction of intrinsic apoptosis pathway in colon cancer HCT-116 cells by novel 2-substituted-5,6,7,8-tetrahydronaphthalene derivatives” (Eur J Med Chem, 2014).

For experiment [1], the system named is HCT-116. Description: Induction of DNA fragmentation in human HCT116 cells at IC50 after 30 mins relative to control. The class given is functional. The method, boiled down:
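HCT-116 cells, treated or untreated, were resuspended in TE buffer (10 mM Tris, 1 mM EDTA, pH 8.0) and lysed 30 min in 5 mM Tris, 20 mM EDTA, 0.5% Triton X-100, pH 8.0. Fragmented DNA (supernatant) was separated from intact chromatin (pellet) by centrifugation and quantified with diphenylamine reagent. % fragmentation = supernatant DNA / pellet DNA; three measurements, mean ± SD.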

The subject of experiment [2] is HCT-116. Description: Induction of apoptosis in human HCT116 cells assessed as increase in caspase-9 level relative to control. The class given is functional, cell-based. An outline of the steps: (§1)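 HCT-116 cells, treated or untreated, were lysed (pH 7.4) and cleared at 14,000× g, 15 min, 4 °C. Kit-based read-outs: total caspases via Red-VAD-FMK fluorescence (Ex 540/Em 570 nm); caspase-3 colorimetric at 405 nm; caspase-9 via LEHD-pNA cleavage, pNA at 405 nm. Results are fold over untreated cells.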

The next experiment deals with MCF7. Description: Cytotoxicity against human MCF7 cells after 48 hrs by MTT method. Particulars: MCF7, 48 h. It is filed as functional, cell-based. (Formazan colour is commonly taken as a measure of viable cells.)
The subject of experiment [3] is HCT-116. Description: Induction of apoptosis in human HCT116 cells assessed as reduction of mitochondrial membrane potential after 2 hrs by JC-1 staining-based fluorescence assay. The class given is functional, cell-based. An outline of the steps:
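HCT-116 cells in 96-well plates were preloaded with 10 µg/ml JC-1 in HBSS for 30 min at 37 °C, then incubated with or without compound for 2 h at 37 °C. The 590/527 nm emission ratio was read at zero time and at 2 h and expressed as % of the zero-time reading. CCCP served as positive control; mean of three readings ± SD.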

A further experiment relates to HeLa. Description: Cytotoxicity against human HeLa cells after 48 hrs by MTT method. The class given is functional, cell-based.
Experiment [4] deals with HCT-116. Put plainly: Induction of apoptosis in human HCT116 cells assessed as increase in caspase-3 level relative to control. The class given is functional, cell-based. The method, boiled down: as §1
Experiment [5] relates to HCT-116. Description: Induction of necrosis in human HCT116 cells at IC50 by acridine orange/ethidium bromide staining-based fluorescence microscopy. The class given is functional. The method, boiled down:
(§2)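 Treated and untreated HCT-116 cells were stained with acridine orange/ethidium bromide (each 100 µg/ml mix in PBS) and examined under fluorescence microscopy, blinded. Cells with yellow condensed or fragmented nuclei were counted as apoptotic; bright orange chromatin in round nuclei was counted as necrotic. Each is reported as % of the dead-cell population.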

The nature of experiment [6]: Cytotoxicity against human HCT116 cells after 48 hrs by MTT method. The class given is functional, cell-based. Particulars: HCT-116, 48 h.
The test system of experiment [7] is HCT-116. Put plainly: Induction of apoptosis in human HCT116 cells assessed as cytochrome C accumulation by immunoblotting analysis. The class given is functional, cell-based. The method, boiled down: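 HCT-116 cells were lysed in ice-cold buffer (pH 7.4) with NP40, Triton X-100 and protease/phosphatase inhibitors, then cleared at 14,000× g for 15 min at 4 °C; protein was measured by BCA. Soluble protein (20 µg) was dot-blotted on nitrocellulose and probed for cytochrome c, detected with HRP anti-goat antibody and OPD. Dot colour intensity is given as mean % of three replicates.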
Background: In western blotting, separated proteins are transferred to a membrane and probed.

The next experiment has as its system HepG2. Put plainly: Cytotoxicity against human HepG2 cells after 48 hrs by MTT method. The class given is functional, cell-based. Particulars: HepG2, 48 h.
In experiment [8] the test system is HCT-116. Put plainly: Induction of apoptosis in human HCT116 cells assessed as increase in total caspase level relative to control. The class given is functional, cell-based. The method, boiled down:
as §1

The test system of experiment [9] is HCT-116. Put plainly: Induction of apoptosis in human HCT116 cells at IC50 by acridine orange/ethidium bromide staining-based fluorescence microscopy. The class given is functional. An outline of the steps:
as §2

Converted amounts (≈) assume the structure as drawn. The source made the active and inactive calls. The calls are words filed in the database; no cut-off is given here.

As usually defined, the IC50 is the concentration needed to halve the response being measured. Low readings indicate greater potency in that assay, high ones weaker potency in that assay. As to `c1cc(-c2ccc3c(c2)CCCC3)n2ncnc2n1`, the result in the experiment with HCT-116 [1], in the experiment with HCT-116 [3], in the experiment on HCT-116 [4], with HCT-116 [7] and in the experiment with HCT-116 [8] was Active. The outcome in the experiment on HCT-116 [2] was inactive. Moreover, the IC50 in the experiment with MCF7 worked out at 48.2 µg/mL (≈ 193 µM); with HeLa, 21.8 µg/mL (≈ 87.1 µM); in experiment [6], 2.1 µg/mL (≈ 8.39 µM); in the experiment on HepG2 it was 15.9 µg/mL (≈ 63.5 µM). Also, the results for the Activity in the experiment on HCT-116 [5] and in the experiment with HCT-116 [9] were 0% and 77%, respectively.
For `O=C(/C=C/N1CCCCC1)c1ccc2c(c1)CCCC2`, the IC50 with MCF7 was found to be 41.1 µg/mL (≈ 153 µM); with HeLa, 35.6 µg/mL (≈ 132 µM); in experiment [6] it was 35.4 µg/mL (≈ 131 µM); with HepG2, 39.1 µg/mL (≈ 145 µM).
Take `O=C(/C=C\Nc1ccc([N+](=O)[O-])cc1)c1ccc2c(c1)CCCC2`: the result in the experiment with HCT-116 [1], in the experiment with HCT-116 [7] and in the experiment with HCT-116 [8] was Active. In addition, the IC50 came out at 28.5 µg/mL (≈ 88.4 µM) in the experiment with MCF7, 48.4 µg/mL (≈ 150 µM) in the experiment on HeLa, 6.8 µg/mL (≈ 21.1 µM) in [6] and 27.4 µg/mL (≈ 85 µM) in the experiment on HepG2. Besides, the Activity is reported as 0% in the experiment on HCT-116 [5] and 77% with HCT-116 [9].
As for `O=C(/C=C/N1CCOCC1)c1ccc2c(c1)CCCC2`, in the experiment on HCT-116 [1], the result was Active. Besides, the 50% inhibitory concentration (IC50) was 38.6 µg/mL (≈ 142 µM) in the experiment on MCF7, 41.2 µg/mL (≈ 152 µM) with HeLa, 7.2 µg/mL (≈ 26.5 µM) in [6] and 18.2 µg/mL (≈ 67.1 µM) in the experiment on HepG2. Besides, the result in the experiment on HCT-116 [3] was inactive. For the same molecule, the Activity with HCT-116 [5] is 0%; in the experiment with HCT-116 [9], 77%.
As to `c1ccc(-c2cc3nccc(-c4ccc5c(c4)CCCC5)n3n2)cc1`, the IC50 in the experiment with MCF7 amounted to 19.9 µg/mL (≈ 61.2 µM); in the experiment on HeLa it was 36.2 µg/mL (≈ 111 µM); in [6] it was 26.7 µg/mL (≈ 82 µM); in the experiment on HepG2, 37.6 µg/mL (≈ 116 µM).
Turning to `O=C(/C=C\Nc1ccc(Cl)cc1)c1ccc2c(c1)CCCC2`, the outcome with HCT-116 [1] was Active. The half-maximal inhibitory concentration (IC50) came out at 28.7 µg/mL (≈ 92 µM) in the experiment with MCF7, 19.9 µg/mL (≈ 63.8 µM) in the experiment with HeLa, 7.9 µg/mL (≈ 25.3 µM) in [6] and 30.3 µg/mL (≈ 97.2 µM) in the experiment on HepG2. Moreover, in the experiment with HCT-116 [3], the outcome was inactive. The values for the Activity in the experiment on HCT-116 [5] and with HCT-116 [9] were 0% and 77%, respectively.
For the molecule `O=c1[nH]c(=O)c2c(-c3ccc4c(c3)CCCC4)ccnc2[nH]1`, the IC50 with MCF7 was 24.4 µg/mL (≈ 83.2 µM); in the experiment with HeLa, 29.1 µg/mL (≈ 99.2 µM); in experiment [6], 18.6 µg/mL (≈ 63.4 µM); in the experiment on HepG2 it was 39.9 µg/mL (≈ 136 µM).
For `CN(C)/C=C/C(=O)c1ccc2c(c1)CCCC2`, in that order: 29.3 µg/mL (≈ 128 µM), 33.4 µg/mL (≈ 146 µM), 18.9 µg/mL (≈ 82.4 µM) and 22.3 µg/mL (≈ 97.2 µM).
For `CC(=O)Nc1ccc(-c2ccc3c(c2)CCCC3)oc1=O`, the result with HCT-116 [1] and with HCT-116 [2] was Active. The 50% inhibitory concentration (IC50) came to 20.9 µg/mL (≈ 73.8 µM) in the experiment on MCF7, 30.4 µg/mL (≈ 107 µM) in the experiment with HeLa, 8.4 µg/mL (≈ 29.6 µM) in experiment [6] and 45.3 µg/mL (≈ 160 µM) with HepG2. Further, the outcome with HCT-116 [4] was inactive. The results for the Activity with HCT-116 [5] and in the experiment with HCT-116 [9] were 0% and 77%, respectively.
As for `O=c1[nH]c(=S)[nH]c2nccc(-c3ccc4c(c3)CCCC4)c12`, the result with HCT-116 [1], with HCT-116 [2], with HCT-116 [3], in the experiment with HCT-116 [4], with HCT-116 [7] and in the experiment with HCT-116 [8] was Active. Besides, the half-inhibitory concentration (IC50) in the experiment on MCF7 stood at 18.2 µg/mL (≈ 58.8 µM); in the experiment with HeLa, 25.3 µg/mL (≈ 81.8 µM); in [6] it was 0.49 µg/mL (≈ 1.58 µM); in the experiment on HepG2 it was 27 µg/mL (≈ 87.3 µM). Also, the values for the Activity with HCT-116 [5] and in the experiment on HCT-116 [9] were 0% and 77%, respectively.
Turning to `O=C(c1ccc2c(c1)CCCC2)c1coc2ccc(O)cc12`, in the experiment with HCT-116 [1], the outcome was Active. Further, the IC50 in the experiment on MCF7 turned out to be 40.3 µg/mL (≈ 138 µM); in the experiment with HeLa it was 41.6 µg/mL (≈ 142 µM); in [6], 9.5 µg/mL (≈ 32.5 µM); in the experiment with HepG2, 39.2 µg/mL (≈ 134 µM). For the same molecule, the result in the experiment with HCT-116 [3] was inactive. Further, the Activity with HCT-116 [5] is recorded as 0%; in the experiment with HCT-116 [9], 77%.
In turn, `CC(=O)O[C@H]1C(=O)[C@@]2(C)[C@H]([C@H](OC(=O)c3ccccc3)[C@]3(O)C[C@H](OC(=O)[C@H](O)[C@@H](NC(=O)c4ccccc4)c4ccccc4)C(C)=C1C3(C)C)[C@]1(OC(C)=O)CO[C@@H]1C[C@@H]2O` [PACLITAXEL] returned an Activity in the experiment with HCT-116 [1] of 44%. In addition, the half-maximal inhibitory concentration (IC50) is 0.61 µg/mL (≈ 0.714 µM) in the experiment on MCF7, 0.47 µg/mL (≈ 0.55 µM) in the experiment with HeLa, 0.38 µg/mL (≈ 0.445 µM) in experiment [6] and 0.59 µg/mL (≈ 0.691 µM) in the experiment on HepG2.
As to `O=C(c1ccc2c(c1)CCCC2)c1coc2c1cc(O)c1ccccc12`, the concentration for half-maximal inhibition (IC50) in the experiment on MCF7 was 48.7 µg/mL (≈ 142 µM); in the experiment with HeLa, 40.5 µg/mL (≈ 118 µM); in [6] it was 36.2 µg/mL (≈ 106 µM); in the experiment on HepG2, 31.7 µg/mL (≈ 92.6 µM).
In the case of `COc1ccc(N/C=C\C(=O)c2ccc3c(c2)CCCC3)cc1`, the IC50 in the experiment on MCF7 was 43.1 µg/mL (≈ 140 µM); with HeLa, 46.1 µg/mL (≈ 150 µM); in experiment [6], 31.8 µg/mL (≈ 103 µM); with HepG2, 31.8 µg/mL (≈ 103 µM).
Regarding `Cc1ccc(N/C=C\C(=O)c2ccc3c(c2)CCCC3)cc1`, the concentration for half-maximal inhibition (IC50) was 43.6 µg/mL (≈ 150 µM) in the experiment on MCF7, 28.7 µg/mL (≈ 98.5 µM) with HeLa, 42.1 µg/mL (≈ 144 µM) in experiment [6] and 42.7 µg/mL (≈ 147 µM) in the experiment with HepG2.
Turning to `O=C(/C=C\Nc1ccccc1)c1ccc2c(c1)CCCC2`, the IC50 with MCF7 came out at 32.2 µg/mL (≈ 116 µM); in the experiment with HeLa, 30.6 µg/mL (≈ 110 µM); in [6], 41.6 µg/mL (≈ 150 µM); with HepG2, 19.9 µg/mL (≈ 71.7 µM).
Regarding `O=C(Nc1ccc(-c2ccc3c(c2)CCCC3)oc1=O)c1ccccc1`, the concentration for half-maximal inhibition (IC50) is 27.5 µg/mL (≈ 79.6 µM) in the experiment with MCF7, 38.3 µg/mL (≈ 111 µM) with HeLa, 47.7 µg/mL (≈ 138 µM) in [6] and 29.3 µg/mL (≈ 84.8 µM) with HepG2. Also, the result in the experiment on HCT-116 [7] and in the experiment on HCT-116 [8] was Active.
